ChEMBL document CHEMBL5653631, “A Potent and Selective ULK1 Inhibitor Suppresses Autophagy and Sensitizes Cancer Cells to Nutrient Stress” (iScience, 2018)

How the values were obtained:
[1] = target: ALK tyrosine kinase receptor (Homo sapiens) (UniProt Q9UM73); experiment: Inhibition of human recombinant ALK at 500 nM in presence of ATP by radiometric assay relative to control
How it was run: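 Panel of 327 recombinant human kinases in radiometric activity assays, each screened in duplicate at a single inhibitor concentration; percent activity remaining relative to vehicle control, percent inhibition taken as 100 minus activity remaining.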

[2] = target: Epidermal growth factor receptor (Homo sapiens) (UniProt P00533); experiment: Inhibition of human recombinant EGFR at 500 nM in presence of ATP by radiometric assay relative to control
Chain of Epidermal growth factor receptor (Homo sapiens) (P00533 whole entry): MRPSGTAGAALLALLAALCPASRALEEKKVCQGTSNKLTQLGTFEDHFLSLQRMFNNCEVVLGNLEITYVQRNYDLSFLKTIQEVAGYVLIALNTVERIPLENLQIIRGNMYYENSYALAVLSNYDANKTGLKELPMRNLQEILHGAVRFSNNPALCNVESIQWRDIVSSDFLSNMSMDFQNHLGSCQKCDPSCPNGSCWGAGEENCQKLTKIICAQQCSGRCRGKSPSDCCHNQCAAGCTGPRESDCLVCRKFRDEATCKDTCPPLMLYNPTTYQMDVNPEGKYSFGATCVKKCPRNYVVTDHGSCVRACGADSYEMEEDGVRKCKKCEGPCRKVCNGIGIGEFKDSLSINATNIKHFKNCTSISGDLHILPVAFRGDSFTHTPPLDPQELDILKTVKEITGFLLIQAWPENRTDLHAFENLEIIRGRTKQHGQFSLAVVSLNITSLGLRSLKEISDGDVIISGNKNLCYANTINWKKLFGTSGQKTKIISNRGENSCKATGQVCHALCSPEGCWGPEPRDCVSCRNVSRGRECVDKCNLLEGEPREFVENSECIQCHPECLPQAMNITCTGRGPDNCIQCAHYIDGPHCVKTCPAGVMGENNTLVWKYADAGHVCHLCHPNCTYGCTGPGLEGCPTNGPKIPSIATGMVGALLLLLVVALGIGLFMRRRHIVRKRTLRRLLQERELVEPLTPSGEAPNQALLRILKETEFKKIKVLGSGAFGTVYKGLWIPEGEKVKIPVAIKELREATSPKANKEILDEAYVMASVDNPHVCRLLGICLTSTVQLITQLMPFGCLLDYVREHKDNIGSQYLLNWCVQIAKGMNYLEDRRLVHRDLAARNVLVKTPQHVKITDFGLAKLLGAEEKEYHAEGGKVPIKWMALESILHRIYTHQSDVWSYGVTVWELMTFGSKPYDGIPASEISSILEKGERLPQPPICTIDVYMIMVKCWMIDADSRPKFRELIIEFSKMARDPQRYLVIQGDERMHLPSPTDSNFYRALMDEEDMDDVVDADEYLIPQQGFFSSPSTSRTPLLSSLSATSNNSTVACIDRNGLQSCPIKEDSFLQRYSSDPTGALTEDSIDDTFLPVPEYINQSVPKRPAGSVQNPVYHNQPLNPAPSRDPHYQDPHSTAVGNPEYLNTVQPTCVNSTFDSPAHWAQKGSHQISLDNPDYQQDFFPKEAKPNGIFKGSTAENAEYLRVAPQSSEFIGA

[3] = target: T1, Serine/threonine-protein kinase ICK (Homo sapiens) (UniProt Q9UPZ9); experiment: Inhibition of human recombinant ICK at 500 nM related to control ULK1
T1 sequence (whole entry): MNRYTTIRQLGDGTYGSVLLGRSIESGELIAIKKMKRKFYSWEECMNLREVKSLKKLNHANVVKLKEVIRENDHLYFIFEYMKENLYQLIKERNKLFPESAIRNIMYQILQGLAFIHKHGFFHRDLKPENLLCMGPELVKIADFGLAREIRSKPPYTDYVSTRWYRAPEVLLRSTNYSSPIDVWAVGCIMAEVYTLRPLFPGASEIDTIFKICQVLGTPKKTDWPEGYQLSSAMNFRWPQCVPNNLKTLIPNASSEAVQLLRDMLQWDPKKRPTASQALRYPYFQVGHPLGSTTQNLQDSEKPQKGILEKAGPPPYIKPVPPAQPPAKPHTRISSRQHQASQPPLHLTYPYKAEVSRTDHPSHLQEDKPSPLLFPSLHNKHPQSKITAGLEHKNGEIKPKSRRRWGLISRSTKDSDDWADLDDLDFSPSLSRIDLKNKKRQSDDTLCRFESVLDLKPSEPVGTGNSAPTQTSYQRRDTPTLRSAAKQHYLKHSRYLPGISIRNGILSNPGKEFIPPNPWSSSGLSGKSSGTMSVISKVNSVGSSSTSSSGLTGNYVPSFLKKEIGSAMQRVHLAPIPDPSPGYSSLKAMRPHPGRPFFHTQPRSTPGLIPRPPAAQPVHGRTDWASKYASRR

[4] = target: T2, Ephrin type-A receptor 3 (Homo sapiens) (UniProt P29320); experiment: Inhibition of human recombinant EphA3 at 500 nM related to control ULK1
T2 sequence (whole entry): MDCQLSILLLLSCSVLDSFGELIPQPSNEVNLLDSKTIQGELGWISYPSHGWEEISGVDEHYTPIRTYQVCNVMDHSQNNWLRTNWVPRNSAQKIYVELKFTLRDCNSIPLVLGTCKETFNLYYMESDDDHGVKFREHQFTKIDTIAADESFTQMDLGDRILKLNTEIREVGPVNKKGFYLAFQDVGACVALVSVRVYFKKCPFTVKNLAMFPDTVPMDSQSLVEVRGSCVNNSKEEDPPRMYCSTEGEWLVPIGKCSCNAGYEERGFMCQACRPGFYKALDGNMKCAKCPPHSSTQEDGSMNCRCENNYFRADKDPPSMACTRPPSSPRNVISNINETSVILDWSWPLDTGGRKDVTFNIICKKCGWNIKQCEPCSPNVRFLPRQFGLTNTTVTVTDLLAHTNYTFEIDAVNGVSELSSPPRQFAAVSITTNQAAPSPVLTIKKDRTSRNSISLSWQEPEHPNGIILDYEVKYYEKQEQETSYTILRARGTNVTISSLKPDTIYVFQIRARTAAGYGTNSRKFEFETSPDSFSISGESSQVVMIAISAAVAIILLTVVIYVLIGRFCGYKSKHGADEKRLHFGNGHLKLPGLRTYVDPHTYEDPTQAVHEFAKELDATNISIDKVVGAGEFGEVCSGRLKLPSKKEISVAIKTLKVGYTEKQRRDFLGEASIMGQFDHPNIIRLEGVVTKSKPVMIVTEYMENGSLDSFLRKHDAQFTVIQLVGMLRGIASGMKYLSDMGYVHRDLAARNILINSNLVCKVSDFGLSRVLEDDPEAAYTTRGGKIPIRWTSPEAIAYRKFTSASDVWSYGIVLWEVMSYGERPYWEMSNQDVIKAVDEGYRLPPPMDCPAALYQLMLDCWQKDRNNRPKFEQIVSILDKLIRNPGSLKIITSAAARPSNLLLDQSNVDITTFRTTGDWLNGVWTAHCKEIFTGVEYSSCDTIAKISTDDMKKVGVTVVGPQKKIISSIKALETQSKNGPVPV

[5] = target: Aurora kinase B (Homo sapiens) (UniProt Q96GD4); experiment: Inhibition of human recombinant AurB at 500 nM related to control ULK1
Chain of Aurora kinase B (Homo sapiens) (Q96GD4 whole entry): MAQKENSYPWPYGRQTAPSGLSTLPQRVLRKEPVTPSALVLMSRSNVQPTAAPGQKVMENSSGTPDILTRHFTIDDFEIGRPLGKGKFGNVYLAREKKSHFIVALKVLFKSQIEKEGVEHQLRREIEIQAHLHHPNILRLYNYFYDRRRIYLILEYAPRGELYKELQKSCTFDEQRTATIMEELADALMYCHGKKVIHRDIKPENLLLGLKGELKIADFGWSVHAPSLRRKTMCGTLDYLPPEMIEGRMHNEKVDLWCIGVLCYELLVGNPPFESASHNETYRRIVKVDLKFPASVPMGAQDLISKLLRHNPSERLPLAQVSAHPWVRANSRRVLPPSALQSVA

[6] = target: T3, Muscle, skeletal receptor tyrosine-protein kinase (Homo sapiens) (UniProt O15146); experiment: Inhibition of human recombinant MUSK at 500 nM in presence of ATP by radiometric assay relative to control
T3 sequence (whole entry): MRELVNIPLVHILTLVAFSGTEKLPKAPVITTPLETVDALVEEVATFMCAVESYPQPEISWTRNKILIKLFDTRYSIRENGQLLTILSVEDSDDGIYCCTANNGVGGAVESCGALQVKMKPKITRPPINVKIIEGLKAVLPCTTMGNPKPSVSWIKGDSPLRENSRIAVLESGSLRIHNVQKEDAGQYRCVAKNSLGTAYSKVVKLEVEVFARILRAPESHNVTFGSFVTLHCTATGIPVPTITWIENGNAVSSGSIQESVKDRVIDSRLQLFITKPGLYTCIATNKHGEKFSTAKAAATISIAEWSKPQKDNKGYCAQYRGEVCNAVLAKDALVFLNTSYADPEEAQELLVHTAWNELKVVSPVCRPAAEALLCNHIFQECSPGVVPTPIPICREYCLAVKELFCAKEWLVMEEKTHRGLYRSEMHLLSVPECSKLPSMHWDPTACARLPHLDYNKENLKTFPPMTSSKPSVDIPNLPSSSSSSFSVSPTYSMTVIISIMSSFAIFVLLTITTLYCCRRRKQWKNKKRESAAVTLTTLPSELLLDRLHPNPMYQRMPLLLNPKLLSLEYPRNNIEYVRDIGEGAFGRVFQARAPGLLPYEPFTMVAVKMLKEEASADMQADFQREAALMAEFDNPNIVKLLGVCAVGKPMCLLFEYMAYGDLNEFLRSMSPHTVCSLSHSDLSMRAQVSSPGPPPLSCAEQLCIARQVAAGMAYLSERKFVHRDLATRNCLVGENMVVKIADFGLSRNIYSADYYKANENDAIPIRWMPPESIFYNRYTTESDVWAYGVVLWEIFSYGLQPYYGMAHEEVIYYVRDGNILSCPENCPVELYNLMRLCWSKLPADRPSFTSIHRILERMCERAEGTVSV

[7] = target: Cyclin-dependent kinase 9 (Homo sapiens) (UniProt P50750); experiment: Inhibition of human recombinant CDK9 at 500 nM related to control ULK1
[8] = target: Bone morphogenetic protein receptor type-1B (Homo sapiens) (UniProt O00238); experiment: Inhibition of human recombinant BMPR1B at 500 nM related to control ULK1
[9] = target: eIF-2-alpha kinase GCN2 (Homo sapiens) (UniProt Q9P2K8); experiment: Inhibition of human recombinant GCN2 at 40 nM related to control ULK1
Chain of eIF-2-alpha kinase GCN2 (Homo sapiens) (Q9P2K8 whole entry): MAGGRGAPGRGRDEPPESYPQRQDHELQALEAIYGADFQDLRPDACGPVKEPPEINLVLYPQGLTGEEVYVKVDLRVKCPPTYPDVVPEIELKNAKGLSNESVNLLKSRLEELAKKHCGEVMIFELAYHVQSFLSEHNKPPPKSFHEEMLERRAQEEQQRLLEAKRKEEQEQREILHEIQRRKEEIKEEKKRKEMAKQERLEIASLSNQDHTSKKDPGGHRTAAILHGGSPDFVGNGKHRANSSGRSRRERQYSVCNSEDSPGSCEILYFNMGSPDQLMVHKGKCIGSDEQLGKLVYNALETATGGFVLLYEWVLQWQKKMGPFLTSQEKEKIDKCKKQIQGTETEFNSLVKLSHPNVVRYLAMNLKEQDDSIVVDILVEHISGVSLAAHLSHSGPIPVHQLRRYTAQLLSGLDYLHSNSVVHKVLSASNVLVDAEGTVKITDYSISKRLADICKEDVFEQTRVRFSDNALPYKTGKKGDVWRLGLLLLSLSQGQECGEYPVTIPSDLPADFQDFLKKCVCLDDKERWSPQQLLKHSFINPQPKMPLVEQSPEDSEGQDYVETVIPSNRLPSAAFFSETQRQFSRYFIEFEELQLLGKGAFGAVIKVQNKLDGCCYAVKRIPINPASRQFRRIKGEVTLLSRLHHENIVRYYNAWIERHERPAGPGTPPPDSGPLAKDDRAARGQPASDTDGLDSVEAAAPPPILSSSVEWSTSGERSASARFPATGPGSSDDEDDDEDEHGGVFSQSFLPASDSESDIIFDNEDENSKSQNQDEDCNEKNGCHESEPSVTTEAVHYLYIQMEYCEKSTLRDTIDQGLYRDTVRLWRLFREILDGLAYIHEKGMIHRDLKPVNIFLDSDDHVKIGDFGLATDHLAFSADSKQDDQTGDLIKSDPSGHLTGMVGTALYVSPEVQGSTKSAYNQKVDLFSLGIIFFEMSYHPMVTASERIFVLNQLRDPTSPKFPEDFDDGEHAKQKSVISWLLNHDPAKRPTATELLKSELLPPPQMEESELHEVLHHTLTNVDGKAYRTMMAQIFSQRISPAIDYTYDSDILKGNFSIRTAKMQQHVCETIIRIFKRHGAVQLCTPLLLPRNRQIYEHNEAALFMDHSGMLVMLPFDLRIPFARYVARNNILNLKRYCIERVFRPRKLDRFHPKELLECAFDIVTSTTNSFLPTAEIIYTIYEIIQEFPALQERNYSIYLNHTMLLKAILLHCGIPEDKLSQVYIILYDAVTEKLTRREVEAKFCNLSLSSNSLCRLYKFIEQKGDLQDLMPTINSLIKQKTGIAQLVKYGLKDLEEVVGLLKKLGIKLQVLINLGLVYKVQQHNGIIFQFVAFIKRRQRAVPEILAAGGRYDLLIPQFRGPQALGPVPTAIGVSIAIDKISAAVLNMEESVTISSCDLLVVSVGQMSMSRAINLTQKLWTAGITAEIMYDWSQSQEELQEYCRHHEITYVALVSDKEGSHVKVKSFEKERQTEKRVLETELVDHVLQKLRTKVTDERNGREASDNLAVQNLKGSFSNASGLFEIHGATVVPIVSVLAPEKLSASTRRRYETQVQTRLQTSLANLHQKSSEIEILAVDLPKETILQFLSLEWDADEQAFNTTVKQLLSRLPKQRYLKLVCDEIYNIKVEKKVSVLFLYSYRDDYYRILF

Chain of ALK tyrosine kinase receptor (Homo sapiens) (Q9UM73 19-1620 limits assumed): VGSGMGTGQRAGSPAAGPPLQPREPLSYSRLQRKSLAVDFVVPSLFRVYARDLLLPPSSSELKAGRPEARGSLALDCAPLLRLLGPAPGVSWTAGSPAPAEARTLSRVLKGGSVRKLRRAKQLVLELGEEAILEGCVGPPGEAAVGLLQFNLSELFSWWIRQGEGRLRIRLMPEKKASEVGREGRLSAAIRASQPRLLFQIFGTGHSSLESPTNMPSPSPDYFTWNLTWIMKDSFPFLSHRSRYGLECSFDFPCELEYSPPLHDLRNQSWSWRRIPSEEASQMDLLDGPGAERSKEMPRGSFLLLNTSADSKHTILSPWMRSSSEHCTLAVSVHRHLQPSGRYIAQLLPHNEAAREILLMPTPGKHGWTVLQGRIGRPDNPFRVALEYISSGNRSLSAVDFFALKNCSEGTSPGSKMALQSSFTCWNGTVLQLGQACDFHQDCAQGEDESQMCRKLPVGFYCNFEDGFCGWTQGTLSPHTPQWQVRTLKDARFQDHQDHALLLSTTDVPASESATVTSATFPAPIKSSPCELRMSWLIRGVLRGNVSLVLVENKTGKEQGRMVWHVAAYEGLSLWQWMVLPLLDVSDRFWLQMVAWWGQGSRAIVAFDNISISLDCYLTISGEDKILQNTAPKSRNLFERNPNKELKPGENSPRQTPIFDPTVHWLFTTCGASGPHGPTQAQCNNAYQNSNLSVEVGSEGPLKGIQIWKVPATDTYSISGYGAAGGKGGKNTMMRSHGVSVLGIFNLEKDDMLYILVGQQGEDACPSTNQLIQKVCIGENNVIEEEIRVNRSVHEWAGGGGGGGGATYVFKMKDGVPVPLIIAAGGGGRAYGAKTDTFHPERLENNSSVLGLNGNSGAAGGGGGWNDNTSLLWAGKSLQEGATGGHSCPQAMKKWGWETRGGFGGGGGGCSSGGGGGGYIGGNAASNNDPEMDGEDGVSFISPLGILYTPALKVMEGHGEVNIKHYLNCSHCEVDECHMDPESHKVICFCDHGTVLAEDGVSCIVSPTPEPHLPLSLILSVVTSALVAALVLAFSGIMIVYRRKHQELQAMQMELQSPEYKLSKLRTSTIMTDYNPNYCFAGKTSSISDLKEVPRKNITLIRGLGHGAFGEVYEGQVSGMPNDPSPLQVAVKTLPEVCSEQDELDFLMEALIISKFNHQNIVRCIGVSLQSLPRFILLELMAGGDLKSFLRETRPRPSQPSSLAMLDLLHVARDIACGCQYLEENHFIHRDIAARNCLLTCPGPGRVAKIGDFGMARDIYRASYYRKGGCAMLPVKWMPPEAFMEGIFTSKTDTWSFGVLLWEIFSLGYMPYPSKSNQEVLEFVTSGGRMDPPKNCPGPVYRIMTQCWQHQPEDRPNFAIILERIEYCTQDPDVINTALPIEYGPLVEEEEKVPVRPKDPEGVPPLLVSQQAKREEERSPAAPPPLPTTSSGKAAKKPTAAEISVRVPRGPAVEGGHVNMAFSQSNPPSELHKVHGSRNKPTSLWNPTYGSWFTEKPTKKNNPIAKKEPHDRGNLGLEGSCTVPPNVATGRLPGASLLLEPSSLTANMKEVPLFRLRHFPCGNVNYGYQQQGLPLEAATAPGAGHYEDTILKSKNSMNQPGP

| Compound | inhibition [1] | inhibition [2] | fold change (FC) [3] | fold change (FC) [4] | fold change (FC) [5] | inhibition [6] | fold change (FC) [7] | fold change (FC) [8] | fold change (FC) [9] |
| --- | --- | --- | --- | --- | --- | --- | --- | --- | --- |
| CNC(=O)c1ccccc1Oc1nc(Nc2cc(OC)c(OC)c(OC)c2)ncc1Br | 0% | 3% | 0.04 | 0.15 | 1.24 | 34% | 0.04 | 0 |  |
| O=C(N[C@@H](C1CC1)C(F)(F)F)c1cc(-c2cnn3cc(-c4ccc(F)cc4)cnc23)cs1 |  |  |  |  |  |  |  |  | 0.05 |
